Results from ChEMBL document CHEMBL1146231, “Novel semisynthetic derivative of antibiotic Eremomycin active against drug-resistant gram-positive pathogens including Bacillus anthracis” (J Med Chem, 2007).
≈ marks a conversion by molar mass, not a printed value.

Key:
Staphylococcus aureus [1] = experiment: Antimicrobial activity against glycopeptide intermediate resistant Staphylococcus aureus 3798 isolate; type: functional
In short: (§1)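 MICs were run by broth microdilution as recommended by NCCLS, in cation-adjusted Mueller-Hinton broth. Compound was serially diluted 2-fold, over a final range of 64 to 0.03 µg/mL after inoculation.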

Enterococcus faecalis [2] = experiment: Antimicrobial activity against vancomycin-susceptible Enterococcus faecalis 559 isolate; type: functional; in short: as §1
Enterococcus faecium [3] = experiment: Antimicrobial activity against vancomycin-susceptible Enterococcus faecium 568 isolate; type: functional; in short: as §1
Staphylococcus aureus [4] = experiment: Antimicrobial activity against glycopeptide intermediate resistant Staphylococcus aureus 3793 isolate; type: functional; in short: as §1
Enterococcus faecalis [5] = experiment: Antimicrobial activity against vancomycin-resistant Enterococcus faecalis 560 isolate; type: functional; in short: as §1
Enterococcus faecium [6] = experiment: Antimicrobial activity against vancomycin-resistant Enterococcus faecium 569 isolate; type: functional; in short: as §1
[7] = tested on: Staphylococcus haemolyticus; experiment: Antimicrobial activity against Staphylococcus haemolyticus 602 isolate; type: functional; in short: as §1
[8] = tested on: Staphylococcus epidermidis; experiment: Antimicrobial activity against Staphylococcus epidermidis 533 isolate; type: functional; in short: as §1
Enterococcus faecalis [9] = experiment: Antimicrobial activity against vancomycin-susceptible Enterococcus faecalis Enfa_29212 isolate; type: functional; in short: as §1
Enterococcus faecalis [10] = experiment: Antimicrobial activity against vancomycin-resistant Enterococcus faecalis Enfa_vre-2 isolate; type: functional; in short: as §1
Enterococcus faecalis [11] = experiment: Antimicrobial activity against vancomycin-resistant Enterococcus faecalis Enfa_t29862 isolate; type: functional; in short: as §1
Escherichia coli = experiment: Antimicrobial activity against Escherichia coli Esco_25922 isolate; type: functional
Staphylococcus aureus [12] = experiment: Antimicrobial activity against methicillin-resistant Staphylococcus aureus Stau_HIP5827 isolate; type: functional; in short: as §1
[13] = Bioavailability in BALB/c mouse at 25 mg/kg, sc; type: ADME, organism-based; details: in vivo
In short: (§2)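 Female BALB/c mice received the test compound by the iv, sc, ip or po route. Plasma exposure gave Cmax, bioavailability from the sc, ip and po routes, iv half-life, clearance and Vss. Clinical observations and mortality were also recorded.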

[14] = Cmax in BALB/c mouse at 25 mg/kg, ip; type: ADME, organism-based; parameters: dose 25 mg/kg, route intraperitoneal; details: in vivo; in short: as §2
[15] = Volume of distribution in BALB/c mouse at 25 mg/kg, iv; type: ADME, organism-based; parameters: dose 25 mg/kg, route intravenous; details: in vivo, read-out: Vss; in short: as §2
[16] = Cmax in BALB/c mouse at 25 mg/kg, iv; type: ADME, organism-based; parameters: dose 25 mg/kg, route intravenous; details: in vivo; in short: as §2
[17] = Half life in BALB/c mouse at 25 mg/kg, iv; type: ADME, organism-based; parameters: dose 25 mg/kg, route intravenous; details: in vivo; in short: as §2
[18] = Bioavailability in BALB/c mouse at 70 mg/kg, po; type: ADME, organism-based; details: in vivo; in short: as §2
[19] = Bioavailability in BALB/c mouse at 25 mg/kg, ip; type: ADME, organism-based; details: in vivo; in short: as §2
[20] = Clearance in BALB/c mouse at 25 mg/kg, iv; type: ADME, organism-based; parameters: dose 25 mg/kg, route intravenous; details: in vivo; in short: as §2
[21] = Cmax in BALB/c mouse at 25 mg/kg, sc; type: ADME, organism-based; parameters: dose 25 mg/kg, route subcutaneous; details: in vivo; in short: as §2

**Q.** Which results are given for `CN[C@H](CC(C)C)C(=O)N[C@H]1C(=O)N[C@@H](CC(N)=O)C(=O)N[C@H]2C(=O)N[C@H]3C(=O)N[C@H](C(=O)N[C@H](C(=O)NCC4C5CC6CC(C5)CC4C6)c4cc(O)cc(O)c4-c4cc3ccc4O)[C@H](O[C@@H]3C[C@@](C)(N)[C@H](O)[C@@H](C)O3)c3ccc(cc3)Oc3cc2cc(c3O[C@H]2O[C@@H](CO)[C@H](O)[C@@H](O)[C@@H]2O[C@H]2C[C@](C)(N)[C@@H](O)[C@H](C)O2)Oc2ccc(cc2Cl)[C@H]1O` (some centres undefined)?
**A.** MIC (Staphylococcus aureus [1]): 2 µg/mL (≈ 1.17 µM); MIC (Enterococcus faecalis [2]): 1 µg/mL (≈ 0.586 µM); MIC (Enterococcus faecium [3]): 0.5 µg/mL (≈ 0.293 µM); MIC (Staphylococcus aureus [4]): 1 µg/mL (≈ 0.586 µM); MIC (Enterococcus faecalis [5]): 16 µg/mL (≈ 9.38 µM); MIC (Enterococcus faecium [6]): 16 µg/mL (≈ 9.38 µM); MIC [7]: 0.5 µg/mL (≈ 0.293 µM); MIC [8]: 0.5 µg/mL (≈ 0.293 µM)

**Q.** Which results are given for `CN[C@H](CC(C)C)C(=O)N[C@H]1C(=O)N[C@@H](CC(N)=O)C(=O)N[C@H]2C(=O)N[C@H]3C(=O)N[C@H](C(=O)N[C@H](C(=O)NC(C)C4C5CC6CC(C5)CC4C6)c4cc(O)cc(O)c4-c4cc3ccc4O)[C@H](O[C@@H]3C[C@@](C)(N)[C@H](O)[C@@H](C)O3)c3ccc(cc3)Oc3cc2cc(c3O[C@H]2O[C@@H](CO)[C@H](O)[C@@H](O)[C@@H]2O[C@H]2C[C@](C)(N)[C@@H](O)[C@H](C)O2)Oc2ccc(cc2Cl)[C@H]1O` (some centres undefined)?
**A.** MIC (Staphylococcus aureus [1]): 2 µg/mL (≈ 1.16 µM); MIC (Enterococcus faecalis [2]): 1 µg/mL (≈ 0.582 µM); MIC (Enterococcus faecium [3]): 0.5 µg/mL (≈ 0.291 µM); MIC (Staphylococcus aureus [4]): 4 µg/mL (≈ 2.33 µM); MIC (Enterococcus faecalis [5]): 16 µg/mL (≈ 9.31 µM); MIC (Enterococcus faecium [6]): 16 µg/mL (≈ 9.31 µM); MIC [7]: 1 µg/mL (≈ 0.582 µM); MIC [8]: 0.5 µg/mL (≈ 0.291 µM)

**Q.** Which MIC (Staphylococcus aureus [1]) does the source give for `CN[C@H](CC(C)C)C(=O)N[C@H]1C(=O)N[C@@H](CC(N)=O)C(=O)N[C@H]2C(=O)N[C@H]3C(=O)N[C@H](C(=O)N[C@H](C(=O)O)c4cc(O)cc(O)c4-c4cc3ccc4O)[C@H](O)c3ccc(c(Cl)c3)Oc3cc2cc(c3O[C@@H]2O[C@H](CO)[C@@H](O)[C@H](O)[C@H]2O[C@H]2C[C@](C)(N)[C@H](O)[C@H](C)O2)Oc2ccc(cc2Cl)[C@H]1O` [VANCOMYCIN] here?
**A.** 8 µg/mL (≈ 5.52 µM)

**Q.** What about the MIC (Enterococcus faecalis [2]) of the same molecule?
**A.** 1 µg/mL (≈ 0.69 µM)

**Q.** And the MIC (Enterococcus faecalis [9])?
**A.** 2 µg/mL (≈ 1.38 µM)

**Q.** What about the MIC (Enterococcus faecalis [10]) of the same molecule?
**A.** > 64 µg/mL

**Q.** And the MIC (Staphylococcus aureus [4])?
**A.** 16 µg/mL (≈ 11 µM)

**Q.** What about the MIC (Enterococcus faecalis [5]) of the same molecule?
**A.** > 128 µg/mL

**Q.** What about the MIC (Enterococcus faecium [6]) of the same molecule?
**A.** > 128 µg/mL

**Q.** What about the MIC [7] of the same molecule?
**A.** 2 µg/mL (≈ 1.38 µM)

**Q.** And the MIC (Enterococcus faecalis [11])?
**A.** > 64 µg/mL

**Q.** What about the MIC (Escherichia coli) of the same molecule?
**A.** > 50 µg/mL

**Q.** And the MIC (Staphylococcus aureus [12])?
**A.** 8 µg/mL (≈ 5.52 µM)

**Q.** Which results are given for `CN[C@H](CC(C)C)C(=O)N[C@H]1C(=O)N[C@@H](CC(N)=O)C(=O)N[C@H]2C(=O)N[C@H]3C(=O)N[C@H](C(=O)N[C@H](C(=O)NC45CC6CC(CC(C6)C4)C5)c4cc(O)cc(O)c4-c4cc3ccc4O)[C@H](O[C@@H]3C[C@@](C)(N)[C@H](O)[C@@H](C)O3)c3ccc(cc3)Oc3cc2cc(c3O[C@H]2O[C@@H](CO)[C@H](O)[C@@H](O)[C@@H]2O[C@H]2C[C@](C)(N)[C@@H](O)[C@H](C)O2)Oc2ccc(cc2Cl)[C@H]1O`?
**A.** bioavailability [13]: 78%; Cmax [14]: 9700 ng/mL; Vd [15]: 2.18 L/kg; Cmax [16]: 11500 ng/mL; half-life [17]: 168 min; bioavailability [18]: 0%; bioavailability [19]: 95%; clearance [20]: 8.93 mL/min/kg; Cmax [21]: 7200 ng/mL

**Q.** With `CN[C@H](CC(C)C)C(=O)N[C@H]1C(=O)N[C@@H](CC(N)=O)C(=O)N[C@H]2C(=O)N[C@H]3C(=O)N[C@H](C(=O)N[C@H](C(=O)O)c4cc(O)cc(O)c4-c4cc3ccc4O)[C@H](O[C@@H]3C[C@@](C)(N)[C@H](O)[C@@H](C)O3)c3ccc(cc3)Oc3cc2cc(c3O[C@H]2O[C@@H](CO)[C@H](O)[C@@H](O)[C@@H]2O[C@H]2C[C@](C)(N)[C@@H](O)[C@H](C)O2)Oc2ccc(cc2Cl)[C@H]1O` [EREMOMYCIN] as the molecule, how does the MIC (Staphylococcus aureus [1]) read?
**A.** 8 µg/mL (≈ 5.13 µM)

**Q.** What about the MIC (Enterococcus faecalis [2]) of the same molecule?
**A.** 0.5 µg/mL (≈ 0.321 µM)

**Q.** And the MIC (Enterococcus faecium [3])?
**A.** 0.5 µg/mL (≈ 0.321 µM)

**Q.** What about the MIC (Staphylococcus aureus [4]) of the same molecule?
**A.** 8 µg/mL (≈ 5.13 µM)

**Q.** What about the MIC (Enterococcus faecalis [5]) of the same molecule?
**A.** > 128 µg/mL

**Q.** And the MIC (Enterococcus faecium [6])?
**A.** > 128 µg/mL

**Q.** What about the MIC [7] of the same molecule?
**A.** 0.25 µg/mL (≈ 0.16 µM)

**Q.** What about the MIC [8] of the same molecule?
**A.** 0.25 µg/mL (≈ 0.16 µM)
